Reference: ChEMBL document CHEMBL4330067, “Synthesis and mechanistic studies of diketo acids and their bioisosteres as potential antibacterial agents” (Eur J Med Chem, 2019)
≈ marks a conversion by molar mass, not a printed value. Calls of active or inactive are those of the source. The rule behind the calls is not given here.

What was measured:
Escherichia coli [1] = assay: Antibacterial activity against Escherichia coli MRA11 at 512 ug/mL after 24 hrs by broth dilution assay relative to control; format: functional
Outline: (§1)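 Multidrug-resistant E. coli isolates in Luria broth, test range 8 to 1024 µg/mL (ciprofloxacin 0.49 to 63.3 µg/mL). Inoculum 10 µL of a 1000-fold diluted 0.1 OD600 culture, incubated overnight at 37 °C. OD read at 600 nm. % inhibition = (a−b)/a×100, with media and compound-colour blanks subtracted.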

Escherichia coli [2] = assay: Antibacterial activity against Escherichia coli MRAE26 at 1024 ug/mL after 24 hrs by broth dilution assay relative to control; format: functional; outline: as §1
Escherichia coli [3] = assay: Antibacterial activity against Escherichia coli MRAE44 at 1024 ug/mL after 24 hrs by broth dilution assay; format: functional, organism-based; outline: as §1
Enterococcus faecalis [4] = assay: Inhibition of Enterococcus faecalis methionine aminopeptidase 1A at 100 uM using Met-AMC as substrate relative to control
Outline: (§2)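 Purified MetAP at 4 µM in 50 mM HEPES with 150 mM KCl and CoCl2 at 3 molar equivalents of enzyme. pH 7.5 for SpMetAP1a and EfMetAP1a, pH 8.0 for HsMetAP1b. Substrate L-Met-AMC at 50, 100 and 150 µM. Compounds (10 mM DMSO stocks) tested over 1 to 120 µM for % inhibition; Ki by Dixon method.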

[5] = Inhibition of Mycobacterium tuberculosis methionine aminopeptidase 1C using Met-AMC as substrate by Dixon method
Klebsiella pneumoniae [6] = assay: Antibacterial activity against Klebsiella pneumoniae ATCC 700603 after 24 hrs by broth dilution assay; format: functional; settings: Klebsiella pneumoniae, 700603, 24 h
Outline: (§3)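 Broth dilution per NCCLS in nutrient broth, serial dilutions 1000 to 7.8 µg/mL, DMSO below 4% final. Inoculum approx. 2.5×10⁶ cells/mL, 37 °C with shaking at 150 rpm for 24 h. MIC taken as the lowest concentration with no visible growth. Ciprofloxacin served as positive control.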

Escherichia coli [7] = assay: Synergistic antibacterial activity against Escherichia coli MRA11 assessed as ciprofloxacin MIC at 16 to 1024 ug/mL after 18 hrs by checkerboard method; format: functional; settings: MRA11, 18 h
Outline: (§4)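 Checkerboard combination with ciprofloxacin in Mueller-Hinton broth: compound 1024 to 16 µg/mL crossed with ciprofloxacin 128 to 2 µg/mL. Inoculum 5×10⁵ CFU/mL suspension, 18 h at 37 °C. Fractional inhibitory concentration index derived from the combination.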

Escherichia coli [8] = assay: Antibacterial activity against Escherichia coli MRC17 after overnight incubation; format: functional; outline: as §1
Escherichia coli [9] = assay: Antibacterial activity against Escherichia coli MRAE26 after overnight incubation; format: functional; outline: as §1
[10] = Inhibition of Streptococcus pneumoniae methionine aminopeptidase 1A using Met-AMC as substrate by Dixon method; outline: as §2
Enterococcus faecalis [11] = assay: Antibacterial activity against Enterococcus faecalis MTCC 439 after 24 hrs by broth dilution assay; format: functional; settings: MTCC 439, 24 h; outline: as §3
[12] = Cytotoxicity against CHO cells assessed as cell viability at 100 ug/mL after 48 hrs by MTT assay relative to control; format: cell-based, Cricetulus griseus; settings: chinese hamster, read-out: Activity
Outline: (§5)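 MTT assay: cells maintained in DMEM with 10% FBS and penicillin/streptomycin at 37 °C, 5% CO2. Seeded at approx. 2×10⁴ cells/well, 24 h before treatment, then exposed to 10 to 400 µg/mL for 48 h at 37 °C. MTT (5 mg/mL stock in PBS) added for 4 h, formazan dissolved in DMSO, A570 read. Triplicate wells; viability given relative to untreated cells.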

Escherichia coli [13] = assay: Antibacterial activity against Escherichia coli MROB11 after overnight incubation; format: functional; outline: as §1
Escherichia coli [14] = assay: Antibacterial activity against Escherichia coli MRA11 after overnight incubation; format: functional; outline: as §1
Escherichia coli [15] = assay: Antibacterial activity against Escherichia coli MROB11 at 512 ug/mL after 24 hrs by broth dilution assay relative to control; format: functional; outline: as §1
Escherichia coli [16] = assay: Antibacterial activity against Escherichia coli MRAE44 after overnight incubation; format: functional; outline: as §1
Escherichia coli [17] = assay: Synergistic antibacterial activity against Escherichia coli MRC17 assessed as fractional inhibitory concentration index after 18 hrs in presence of ciprofloxacin by checkerboard method; format: functional
Outline: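 Checkerboard combination against MDR E. coli. Test agent gradient 1024–16 µg/mL crossed with ciprofloxacin 128–2 µg/mL in Mueller-Hinton broth. Wells were inoculated with a 5 × 10⁵ CFU/mL suspension and incubated 18 h at 37 °C. Interaction was expressed as the fractional inhibitory concentration index (FICI).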

Escherichia coli [18] = assay: Antibacterial activity against Escherichia coli ATCC 25922 after 24 hrs by broth dilution assay; format: functional; settings: ATCC 25922, 24 h; outline: as §3
Streptococcus pneumoniae = assay: Inhibition of Streptococcus pneumoniae methionine aminopeptidase 1A at 100 uM using Met-AMC as substrate relative to control; outline: as §2
Escherichia coli [19] = assay: Antibacterial activity against Escherichia coli MRC17 at 512 ug/mL after 24 hrs by broth dilution assay relative to control; format: functional; outline: as §1
Escherichia coli [20] = assay: Bactericidal activity against Escherichia coli at 1 to 2 times MIC after 24 hrs by spectrophotometric analysis; format: functional, organism-based
Outline: (§6)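 Growth kinetics in 50 mL nutrient broth seeded at approx. 2×10⁶ cells/mL, compound at 2MIC, MIC and ½MIC, 37 °C at 160 rpm. Ciprofloxacin 10 µg/mL as positive control. 1 mL aliquots taken every 2 h from 0 to 22 h. Turbidity read at 600 nm and OD plotted against time.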

Escherichia coli [21] = assay: Antibacterial activity against Escherichia coli MRAE33 at 1024 ug/mL after 24 hrs by broth dilution assay relative to control; format: functional; outline: as §1
Pseudomonas aeruginosa = assay: Anti-biofilm activity against Pseudomonas aeruginosa after 24 hrs by XTT assay; format: functional, organism-based
Outline: (§7)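 Biofilm XTT reduction assay: serial dilutions 1000 to 7.8 µg/mL in tryptic soy broth, inoculum approx. 5×10⁵ CFU/mL, 37 °C for 24 h static. Non-adherent cells removed by PBS wash, XTT added, 90 min at 37 °C in dark, absorbance at 490 nm. IC50 (50% inhibition of biofilm formation) read from dose-response curves.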

Escherichia coli [22] = assay: Synergistic antibacterial activity against Escherichia coli MRA11 after 18 hrs in presence of ciprofloxacin by checkerboard method; format: functional; settings: MRA11, 18 h; outline: as §4
Escherichia coli [23] = assay: Bactericidal activity against Escherichia coli at sub-MIC after 22 hrs by spectrophotometric analysis; format: functional, organism-based; outline: as §6
Escherichia coli [24] = assay: Synergistic antibacterial activity against Escherichia coli MRAE33 assessed as fractional inhibitory concentration index after 18 hrs in presence of ciprofloxacin by checkerboard method; format: functional; outline: as §4
Escherichia coli [25] = assay: Antibacterial activity against Escherichia coli MRAE33 after overnight incubation; format: functional; outline: as §1
CHO = assay: Cytotoxicity against CHO cells at 300 ug/mL after 48 hrs by MTT assay; format: cell-based, Cricetulus griseus; settings: chinese hamster; outline: as §5
Escherichia coli [26] = assay: Antibacterial activity against Escherichia coli MRAE32 after overnight incubation; format: functional; outline: as §1
Klebsiella pneumoniae [27] = assay: Anti-biofilm activity against Klebsiella pneumoniae after 24 hrs by XTT assay; format: functional, organism-based; outline: as §7
Escherichia coli [28] = assay: Synergistic antibacterial activity against Escherichia coli MRC17 assessed as ciprofloxacin MIC at 16 to 1024 ug/mL after 18 hrs by checkerboard method; format: functional; settings: MRC17, 18 h; outline: as §4

SMILES: Cc1c(C(=O)/C=C(\O)C(=O)N[C@H](C)C(=O)O)oc2ccc(Br)cc12
- Activity (Escherichia coli [1]): 100%
- Activity (Escherichia coli [2]): >95%
- Activity (Escherichia coli [3]): Active
- inhibition (Enterococcus faecalis [4]): 92.7%
- Ki [5]: 9.89 µM
- MIC (Klebsiella pneumoniae [6]): 500 µg/mL (≈ 1260 µM)
- MIC (Escherichia coli [7]): 16 µg/mL
- ICmax (Escherichia coli [8]): 512 µg/mL
- MIC (Escherichia coli [8]; Escherichia coli, MRC17): 512 µg/mL (≈ 1290 µM)
- ICmax (Escherichia coli [9]): 1024 µg/mL
- Ki [10]: 28.3 µM
- MIC (Enterococcus faecalis [11]): 125 µg/mL (≈ 316 µM)
- viability at 48 h, 100 ug/mL [12]: 70%
- ICmax (Escherichia coli [13]): 512 µg/mL
- ICmax (Escherichia coli [14]): 512 µg/mL
- MIC (Escherichia coli [14]; Escherichia coli, MRA11): 512 µg/mL (≈ 1290 µM)
- Activity (Escherichia coli [15]): 100%
- ICmax (Escherichia coli [16]): 1024 µg/mL
- fractional inhibitory concentration index (FICI) (Escherichia coli [17]): 1.5
- MIC (Escherichia coli [18]): 62.5 µg/mL (≈ 158 µM)
- inhibition (Streptococcus pneumoniae): 98.2%
- Activity (Escherichia coli [19]): 100%
- Activity (Escherichia coli [20]): Active
- Activity (Escherichia coli [21]): >95%
- IC50 (Pseudomonas aeruginosa): 1.69 µg/mL (≈ 4.27 µM)
- MIC (Escherichia coli [22]): 512 µg/mL
- Activity (Escherichia coli [23]): Active
- fractional inhibitory concentration index (FICI) (Escherichia coli [24]): 1.0156
- ICmax (Escherichia coli [25]): 1024 µg/mL
- MIC (Escherichia coli [25]; Escherichia coli, MRAE33): 1020 µg/mL (≈ 2580 µM)
- Activity (CHO): Toxic
- ICmax (Escherichia coli [26]): 512 µg/mL
- IC50 (Klebsiella pneumoniae [27]): 113 µg/mL (≈ 286 µM)
- MIC (Escherichia coli [28]): 64 µg/mL
